System: Fibroblast
Experiment: Multiplex assay against human fibroblast
Type: toxicity, cell-based
Procedure, shortened: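 Live cells carried four stains from seeding: Hoechst33342, BioTracker Green Microtubule Cytoskeleton Dye, MitoTracker Red and Annexin V Alexa Fluor 680. They were imaged on a CQ1 microscope at 37°C and 5% CO2 after compound addition. Using CellPathfinder machine-learning gating, cells were split into Hoechst high-intensity objects or normal cells, normal cells into healthy, pyknosed or fragmented nuclei, and pyknosed cells into mitotic or apoptotic; tubulin, mitochondrial-mass and membrane-permeability phenotypes are per cents of healthy-nucleus cells.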

[1] = 12 h, 1 µM, compound concentration 1 uM, replicate 1
[2] = 12 h, 1 µM, compound concentration 1 uM, replicate 2
[3] = 12 h, 10 µM, compound concentration 10 uM, replicate 1
[4] = 12 h, 10 µM, compound concentration 10 uM, replicate 2
[5] = 24 h, 1 µM, compound concentration 1 uM, replicate 1
[6] = 24 h, 1 µM, compound concentration 1 uM, replicate 2
[7] = 24 h, 10 µM, compound concentration 10 uM, replicate 1
[8] = 24 h, 10 µM, compound concentration 10 uM, replicate 2
[9] = 48 h, 1 µM, compound concentration 1 uM, replicate 1
[10] = 48 h, 1 µM, compound concentration 1 uM, replicate 2
[11] = 48 h, 10 µM, compound concentration 10 uM, replicate 1
[12] = 48 h, 10 µM, compound concentration 10 uM, replicate 2

In the case of `Cl.O=c1c2cccn2c2ccccc2n1CCCN1CCC(c2ccc(Cl)cc2)CC1`, the “Population Apoptotic (%)” value [1] is reported as 68%, the “Population Fragmented Nuclei (%)” value [1] is reported as 21% and the “Population Healthy Nuclei (%)” value [1] is reported as 61%. The “Population Hoechst High Intensity Objects (%)” value [1] was 12%, the “Population Membrane Permeable-Phenotype (%)” value [1] was 10% and the “Population Mitochondria Different-Phenotype (%)” value [1] was 15%. For the same molecule, the “Population Mitotic Cells (%)” value [1] was 31%, the “Population Normal (%)” value [1] was 87% and the “Population Pyknosed Nuclei (%)” value [1] was 17%. The “Population Tubulin-Different-Phenotype (%)” value [1] was 40%, the “Total Cell Count” value [1] was 123 and the “Population Apoptotic (%)” value [2] was 60%. For the same molecule, the “Population Fragmented Nuclei (%)” value [2] was 16%, the “Population Healthy Nuclei (%)” value [2] was 73% and the “Population Hoechst High Intensity Objects (%)” value [2] was 8%. The “Population Membrane Permeable-Phenotype (%)” value [2] was 0%, the “Population Mitochondria Different-Phenotype (%)” value [2] was 56% and the “Population Mitotic Cells (%)” value [2] was 40%. For the same molecule, the “Population Normal (%)” value [2] was 91%, the “Population Pyknosed Nuclei (%)” value [2] was 9% and the “Population Tubulin-Different-Phenotype (%)” value [2] was 30%. For the same molecule, the “Total Cell Count” value [2] was 119, the “Population Apoptotic (%)” value [3] was 48% and the “Population Fragmented Nuclei (%)” value [3] was 28%. For the same molecule, the “Population Healthy Nuclei (%)” value [3] was 42%, the “Population Hoechst High Intensity Objects (%)” value [3] was 30% and the “Population Membrane Permeable-Phenotype (%)” value [3] was 5%. For the same molecule, the “Population Mitochondria Different-Phenotype (%)” value [3] was 52%, the “Population Mitotic Cells (%)” value [3] was 51% and the “Population Normal (%)” value [3] was 69%. The “Population Pyknosed Nuclei (%)” value [3] was 28%, the “Population Tubulin-Different-Phenotype (%)” value [3] was 84% and the “Total Cell Count” value [3] was 175. The “Population Apoptotic (%)” value [4] was 78%, the “Population Fragmented Nuclei (%)” value [4] was 21% and the “Population Healthy Nuclei (%)” value [4] was 57%. The “Population Hoechst High Intensity Objects (%)” value [4] was 11%, the “Population Membrane Permeable-Phenotype (%)” value [4] was 74% and the “Population Mitochondria Different-Phenotype (%)” value [4] was 98%. For the same molecule, the “Population Mitotic Cells (%)” value [4] was 21%, the “Population Normal (%)” value [4] was 89% and the “Population Pyknosed Nuclei (%)” value [4] was 21%. The “Population Tubulin-Different-Phenotype (%)” value [4] was 98%, the “Total Cell Count” value [4] was 58 and the “Population Apoptotic (%)” value [5] was 48%. The “Population Fragmented Nuclei (%)” value [5] was 28%, the “Population Healthy Nuclei (%)” value [5] was 44% and the “Population Hoechst High Intensity Objects (%)” value [5] was 11%. For the same molecule, the “Population Membrane Permeable-Phenotype (%)” value [5] was 12%, the “Population Mitochondria Different-Phenotype (%)” value [5] was 10% and the “Population Mitotic Cells (%)” value [5] was 51%. The “Population Normal (%)” value [5] was 88%, the “Population Pyknosed Nuclei (%)” value [5] was 27% and the “Population Tubulin-Different-Phenotype (%)” value [5] was 45%. For the same molecule, the “Total Cell Count” value [5] was 121, the “Population Apoptotic (%)” value [6] was 25% and the “Population Fragmented Nuclei (%)” value [6] was 16%. The “Population Healthy Nuclei (%)” value [6] was 70%, the “Population Hoechst High Intensity Objects (%)” value [6] was 7% and the “Population Membrane Permeable-Phenotype (%)” value [6] was 2%. The “Population Mitochondria Different-Phenotype (%)” value [6] was 38%, the “Population Mitotic Cells (%)” value [6] was 75% and the “Population Normal (%)” value [6] was 92%. The “Population Pyknosed Nuclei (%)” value [6] was 13%, the “Population Tubulin-Different-Phenotype (%)” value [6] was 19% and the “Total Cell Count” value [6] was 147. The “Population Apoptotic (%)” value [7] was 67%, the “Population Fragmented Nuclei (%)” value [7] was 21% and the “Population Healthy Nuclei (%)” value [7] was 49%. For the same molecule, the “Population Hoechst High Intensity Objects (%)” value [7] was 39%, the “Population Membrane Permeable-Phenotype (%)” value [7] was 7% and the “Population Mitochondria Different-Phenotype (%)” value [7] was 40%. The “Population Mitotic Cells (%)” value [7] was 32%, the “Population Normal (%)” value [7] was 60% and the “Population Pyknosed Nuclei (%)” value [7] was 29%. The “Population Tubulin-Different-Phenotype (%)” value [7] was 63%, the “Total Cell Count” value [7] was 193 and the “Population Apoptotic (%)” value [8] was 87%. For the same molecule, the “Population Fragmented Nuclei (%)” value [8] was 14%, the “Population Healthy Nuclei (%)” value [8] was 64% and the “Population Hoechst High Intensity Objects (%)” value [8] was 7%. The “Population Membrane Permeable-Phenotype (%)” value [8] was 72%, the “Population Mitochondria Different-Phenotype (%)” value [8] was 98% and the “Population Mitotic Cells (%)” value [8] was 12%. For the same molecule, the “Population Normal (%)” value [8] was 92%, the “Population Pyknosed Nuclei (%)” value [8] was 20% and the “Population Tubulin-Different-Phenotype (%)” value [8] was 98%. The “Total Cell Count” value [8] was 65, the “Population Apoptotic (%)” value [9] was 45% and the “Population Fragmented Nuclei (%)” value [9] was 43%. For the same molecule, the “Population Healthy Nuclei (%)” value [9] was 36%, the “Population Hoechst High Intensity Objects (%)” value [9] was 14% and the “Population Membrane Permeable-Phenotype (%)” value [9] was 11%. For the same molecule, the “Population Mitochondria Different-Phenotype (%)” value [9] was 2%, the “Population Mitotic Cells (%)” value [9] was 54% and the “Population Normal (%)” value [9] was 85%. The “Population Pyknosed Nuclei (%)” value [9] was 19%, the “Population Tubulin-Different-Phenotype (%)” value [9] was 47% and the “Total Cell Count” value [9] was 142. For the same molecule, the “Population Apoptotic (%)” value [10] was 66%, the “Population Fragmented Nuclei (%)” value [10] was 44% and the “Population Healthy Nuclei (%)” value [10] was 52%. The “Population Hoechst High Intensity Objects (%)” value [10] was 11%, the “Population Membrane Permeable-Phenotype (%)” value [10] was 5% and the “Population Mitochondria Different-Phenotype (%)” value [10] was 1%. The “Population Mitotic Cells (%)” value [10] was 33%, the “Population Normal (%)” value [10] was 88% and the “Population Pyknosed Nuclei (%)” value [10] was 2%. The “Population Tubulin-Different-Phenotype (%)” value [10] was 55%, the “Total Cell Count” value [10] was 120 and the “Population Apoptotic (%)” value [11] was 81%. The “Population Fragmented Nuclei (%)” value [11] was 28%, the “Population Healthy Nuclei (%)” value [11] was 50% and the “Population Hoechst High Intensity Objects (%)” value [11] was 48%. For the same molecule, the “Population Membrane Permeable-Phenotype (%)” value [11] was 2%, the “Population Mitochondria Different-Phenotype (%)” value [11] was 46% and the “Population Mitotic Cells (%)” value [11] was 18%. For the same molecule, the “Population Normal (%)” value [11] was 51%, the “Population Pyknosed Nuclei (%)” value [11] was 22% and the “Population Tubulin-Different-Phenotype (%)” value [11] was 78%. The “Total Cell Count” value [11] was 193, the “Population Apoptotic (%)” value [12] was 56% and the “Population Fragmented Nuclei (%)” value [12] was 27%. For the same molecule, the “Population Healthy Nuclei (%)” value [12] was 52%, the “Population Hoechst High Intensity Objects (%)” value [12] was 55% and the “Population Membrane Permeable-Phenotype (%)” value [12] was 3%. For the same molecule, the “Population Mitochondria Different-Phenotype (%)” value [12] was 48%, the “Population Mitotic Cells (%)” value [12] was 44% and the “Population Normal (%)” value [12] was 44%. For the same molecule, the “Population Pyknosed Nuclei (%)” value [12] was 19%, the “Population Tubulin-Different-Phenotype (%)” value [12] was 72% and the “Total Cell Count” value [12] was 281.

Reference: ChEMBL document CHEMBL4689842, “EUbOPEN Chemogenomics Library wave 1” (2021)
